Source: ChEMBL document CHEMBL3425469, “Discovery of imidazo[2,1-b]thiazole HCV NS4B inhibitors exhibiting synergistic effect with other direct-acting antiviral agents” (J Med Chem, 2015)

What was measured:
[1] = Cytotoxicity against human HuH7 cells assessed as cell proliferation by cell titer assay; format: cell-based, Huh-7
Method in brief: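 Huh-7 cells carrying GT1b Con1 bicistronic replicon seeded at 8000 cells/well; compound added at 0.5% DMSO final, 37°C for 72 h. Proliferation read with CellTiter-Fluor reagent per manufacturer; CC50 fitted from concentration-response, average of at least two independent determinations.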

Hepatitis C virus [2] = assay: Antiviral activity against Hepatitis C virus genotype 1b Con1 infected in human HuH7 cells after 72 hrs by luciferase assay; format: functional, cell-based, Hepacivirus hominis; settings: genotype 1b Con 1, Huh-7, 72 h
Method in brief: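 Huh-7 cells stably carrying a genotype 1b Con1 bicistronic luciferase replicon, seeded at 8000 cells/well. Compounds were added at 0.5% DMSO final and incubated at 37°C for 72 h. Read-out was Bright-Glo luciferase, with cell proliferation measured by CellTiter-Fluor. EC50 is the mean of at least two independent runs. Some values are given as percent inhibition at 10 µM.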

Hepatitis C virus [3] = assay: Antiviral activity against Hepatitis C virus genotype 1b Con 1 infected in human HuH7 cells at 10 uM after 72 hrs by luciferase assay; format: functional, Hepacivirus hominis; settings: genotype 1b Con 1, Huh-7, 72 h
Method in brief: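 Huh-7 cells carrying a GT1b Con1 bicistronic luciferase replicon, 8000 cells/well. Compound tested at 10 µM in 0.5% DMSO final, 37°C for 72 h. Replicon signal read as luciferase (Bright-Glo) and reported as percentage inhibition at 10 µM. Cell proliferation measured in parallel with CellTiter-Fluor. Values are the average of at least two independent determinations.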

Hepatitis C virus [4] = assay: Antiviral activity against Hepatitis C virus genotype 1b harboring A156T NS3/4A mutation transfected in human HuH7 cells after 72 hrs by luciferase assay; format: functional, cell-based, Hepacivirus hominis; settings: Huh-7, 72 h
Method in brief: (§1)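 Huh-7 cells were transiently electroporated with genotype 1b replicon RNA carrying the specified mutation and plated at 10000 cells/well. Compounds were added at 0.5% DMSO final for 72 h at 37°C. Read-out was Bright-Glo luciferase. EC50 is the mean of two independent runs within 2-fold of each other. A reference drug EC50 was measured alongside each mutant replicon to validate it.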

Hepatitis C virus [5] = assay: Antiviral activity against Hepatitis C virus genotype 1b harboring H3R NS4B mutation transfected in human HuH7 cells after 72 hrs by luciferase assay; format: functional, cell-based, Hepacivirus hominis; settings: Huh-7, 72 h; method in brief: as §1
Hepatitis C virus [6] = assay: Antiviral activity against Hepatitis C virus genotype 1b harboring Q26R mutation transfected in human HuH7 cells after 72 hrs by luciferase assay; format: functional, cell-based, Hepacivirus hominis; settings: Huh-7, 72 h; method in brief: as §1
Hepatitis C virus [7] = assay: Antiviral activity against Hepatitis C virus genotype 1b harboring H94R mutation transfected in human HuH7 cells after 72 hrs by luciferase assay; format: functional, cell-based, Hepacivirus hominis; settings: Huh-7, 72 h; method in brief: as §1
Hepatitis C virus [8] = assay: Antiviral activity against Hepatitis C virus genotype 1b harboring F98C mutation transfected in human HuH7 cells after 72 hrs by luciferase assay; format: functional, cell-based, Hepacivirus hominis; settings: Huh-7, 72 h; method in brief: as §1
Hepatitis C virus [9] = assay: Antiviral activity against Hepatitis C virus genotype 1b harboring V105M mutation transfected in human HuH7 cells after 72 hrs by luciferase assay; format: functional, cell-based, Hepacivirus hominis; settings: Huh-7, 72 h; method in brief: as §1
Hepatitis C virus [10] = assay: Antiviral activity against Hepatitis C virus genotype 1b harboring Y93H NS5A mutation transfected in human HuH7 cells after 72 hrs by luciferase assay; format: functional, cell-based, Hepacivirus hominis; settings: Huh-7, 72 h; method in brief: as §1
Hepatitis C virus [11] = assay: Antiviral activity against Hepatitis C virus genotype 1b harboring S282T NS5B (active site) mutation transfected in human HuH7 cells after 72 hrs by luciferase assay; format: functional, cell-based, Hepacivirus hominis; settings: Huh-7, 72 h; method in brief: as §1
Hepatitis C virus [12] = assay: Antiviral activity against Hepatitis C virus genotype 1b harboring M423I NS5B (thumb 2) mutation transfected in human HuH7 cells after 72 hrs by luciferase assay; format: functional, cell-based, Hepacivirus hominis; settings: Huh-7, 72 h; method in brief: as §1
Hepatitis C virus [13] = assay: Antiviral activity against Hepatitis C virus genotype 1b harboring P495A NS5B (thumb 1) mutation transfected in human HuH7 cells after 72 hrs by luciferase assay; format: functional, cell-based, Hepacivirus hominis; settings: Huh-7, 72 h; method in brief: as §1
Hepatitis C virus [14] = assay: Antiviral activity against Hepatitis C virus genotype 1b harboring Y448H NS5B (palm) mutation transfected in human HuH7 cells after 72 hrs by luciferase assay; format: functional, cell-based, Hepacivirus hominis; settings: Huh-7, 72 h; method in brief: as §1

SMILES	CC50 [1] [nM]	EC50 (Hepatitis C virus [2]) [nM]	other results
O=C(c1nc2scc(C3CC3)n2c1Cl)N1CCN([C@H]2CC[C@H](O)CC2)C(=O)C1	> 10000	890	–
CC(C)c1cn2c(Cl)c(C(=O)N3CCN(C4CCCC4)C(=O)C3)nc2s1	> 10000	1320	–
O=C1CCCc2c1sc1nc(C(=O)N3CCN(C4CCCC4)C(=O)C3)c(Cl)n21	> 10000	> 10000	–
O=C(c1nc2sc3cc(Br)ccc3n2c1Cl)N1CCN(C2CCCC2)C(=O)C1	> 10000	1790	–
CC1CCc2c(sc3nc(C(=O)N4CCN(C5CCCC5)C(=O)C4)c(Cl)n23)C1 (configuration not stated)	> 10000	260	–
CC(C)Cc1csc2nc(C(=O)N3CCN(C4CCCC4)C(=O)C3)c(Cl)n12	> 10000	740	–
Cc1csc2nc(C(=O)N3CCN(C4CCCC4)C(=O)C3)c(Cl)n12	> 10000	–	inhibition at 10 µM (Hepatitis C virus [3]): 53%
O=C(c1nc2sc3c(n2c1Cl)CCC3)N1CCN(C2CCCC2)C(=O)C1	> 10000	130	–
O=C(c1nc2scc(C3CC3)n2c1Cl)N1CCN(C2CC=CC2)C(=O)C1	> 10000	79	–
Cc1cn2c(Cl)c(C(=O)N3CCN(C4CCCC4)C(=O)C3)nc2s1	> 10000	–	inhibition at 10 µM (Hepatitis C virus [3]): 46%
O=C(c1nc2sc(Cl)c(C3CC3)n2c1Cl)N1CCN(C2CCCC2)C(=O)C1	> 10000	8600	–
O=C(c1nc2sccn2c1Cl)N1CCN(C2CCCC2)C(=O)C1	> 10000	> 10000	–
Cc1c(C(C)C)sc2nc(C(=O)N3CCN(C4CCCC4)C(=O)C3)c(Cl)n12	> 10000	–	inhibition at 10 µM (Hepatitis C virus [3]): 50%
Cc1ccc2c(c1)sc1nc(C(=O)N3CCN(C4CCCC4)C(=O)C3)c(Cl)n12	> 10000	300	–
O=C(c1nc2sc3cc(Cl)ccc3n2c1Cl)N1CCN(C2CCCC2)C(=O)C1	> 10000	1850	–
O=C(c1nc2sc3ccccc3n2c1Cl)N1CCN(C2CC=CC2)C(=O)C1	> 10000	31	EC50 (Hepatitis C virus [4]): 77 nM; EC50 (Hepatitis C virus [5]): 4850 nM; EC50 (Hepatitis C virus [6]): 4960 nM; EC50 (Hepatitis C virus [7]): 6400 nM; EC50 (Hepatitis C virus [8]): 3270 nM; EC50 (Hepatitis C virus [9]): 12500 nM; EC50 (Hepatitis C virus [10]): 19 nM; EC50 (Hepatitis C virus [11]): 25 nM; EC50 (Hepatitis C virus [12]): 32 nM; EC50 (Hepatitis C virus [13]): 22 nM; EC50 (Hepatitis C virus [14]): 33 nM
O=C(c1nc2sc3c(n2c1Cl)CCCC3)N1CCN(C2CCCC2)C(=O)C1	> 10000	190	–
O=C(c1nc2sc3ccccc3n2c1Cl)N1CCN(C2CCCC2)C(=O)C1	> 10000	92	–
CC1(C)CCc2c(sc3nc(C(=O)N4CCN(C5CCCC5)C(=O)C4)c(Cl)n23)C1	> 10000	1120	–
O=C(c1nc2sc3ccccc3n2c1Cl)N1CCN([C@H]2CC[C@H](O)CC2)C(=O)C1	> 10000	330	–
O=C(c1nc2sc3c(n2c1Cl)CCCCC3)N1CCN(C2CCCC2)C(=O)C1	> 10000	940	–
CC(C)Cc1c(Cl)sc2nc(C(=O)N3CCN(C4CCCC4)C(=O)C3)c(Cl)n12	> 10000	6700	–
COc1ccc2c(c1)sc1nc(C(=O)N3CCN(C4CCCC4)C(=O)C3)c(Cl)n12	> 10000	8630	–
